Assays:
[1] = biological target: H1 (Homo sapiens, UniProt P35367); assay: PDSP radioligand binding, H1; settings: 10 μM
[2] = biological target: A4B2 (Rattus norvegicus, UniProt P09483+P12390); assay: PDSP radioligand binding, A4B2 sourced from rodent brain; settings: 10 μM
[3] = biological target: PBR (Rattus norvegicus, UniProt P16257); assay: PDSP radioligand binding, PBR; settings: 10 μM
[4] = biological target: Alpha1a (Homo sapiens, UniProt P35348); assay: PDSP radioligand binding, Alpha1a; settings: 10 μM
[5] = biological target: 5HT6 (Homo sapiens, UniProt P50406); assay: PDSP radioligand binding, 5HT6; settings: 10 μM
Chain of 5HT6 (P50406 whole entry): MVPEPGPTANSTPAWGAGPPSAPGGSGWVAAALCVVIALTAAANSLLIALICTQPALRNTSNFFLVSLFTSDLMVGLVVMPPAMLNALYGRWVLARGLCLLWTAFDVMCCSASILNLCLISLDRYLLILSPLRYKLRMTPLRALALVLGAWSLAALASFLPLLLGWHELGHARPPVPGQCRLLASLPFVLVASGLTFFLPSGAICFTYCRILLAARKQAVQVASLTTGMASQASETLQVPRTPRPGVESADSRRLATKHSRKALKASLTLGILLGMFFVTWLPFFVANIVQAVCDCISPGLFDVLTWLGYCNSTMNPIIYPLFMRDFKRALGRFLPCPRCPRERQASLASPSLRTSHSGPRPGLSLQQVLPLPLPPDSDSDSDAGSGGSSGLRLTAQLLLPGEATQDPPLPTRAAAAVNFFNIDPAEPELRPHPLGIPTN

[6] = biological target: D5 (Homo sapiens, UniProt P21918); assay: PDSP radioligand binding, D5; settings: 10 μM
Chain of D5 (P21918 whole entry): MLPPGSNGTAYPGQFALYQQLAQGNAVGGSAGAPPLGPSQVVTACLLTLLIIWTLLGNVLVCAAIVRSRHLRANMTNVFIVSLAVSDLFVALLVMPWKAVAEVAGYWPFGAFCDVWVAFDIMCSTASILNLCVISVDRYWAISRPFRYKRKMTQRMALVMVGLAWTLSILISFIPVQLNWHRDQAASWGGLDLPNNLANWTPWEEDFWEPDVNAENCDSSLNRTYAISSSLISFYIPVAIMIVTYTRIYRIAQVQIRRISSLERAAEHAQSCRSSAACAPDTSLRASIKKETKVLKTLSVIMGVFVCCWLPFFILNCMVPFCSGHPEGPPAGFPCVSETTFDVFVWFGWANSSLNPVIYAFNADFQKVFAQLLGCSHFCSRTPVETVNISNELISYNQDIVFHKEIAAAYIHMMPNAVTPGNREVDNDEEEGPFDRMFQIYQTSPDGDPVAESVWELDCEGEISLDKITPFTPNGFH

[7] = biological target: Alpha2b (Homo sapiens, UniProt P18089); assay: PDSP radioligand binding, Alpha2b; settings: 10 μM
Chain of Alpha2b (P18089 whole entry): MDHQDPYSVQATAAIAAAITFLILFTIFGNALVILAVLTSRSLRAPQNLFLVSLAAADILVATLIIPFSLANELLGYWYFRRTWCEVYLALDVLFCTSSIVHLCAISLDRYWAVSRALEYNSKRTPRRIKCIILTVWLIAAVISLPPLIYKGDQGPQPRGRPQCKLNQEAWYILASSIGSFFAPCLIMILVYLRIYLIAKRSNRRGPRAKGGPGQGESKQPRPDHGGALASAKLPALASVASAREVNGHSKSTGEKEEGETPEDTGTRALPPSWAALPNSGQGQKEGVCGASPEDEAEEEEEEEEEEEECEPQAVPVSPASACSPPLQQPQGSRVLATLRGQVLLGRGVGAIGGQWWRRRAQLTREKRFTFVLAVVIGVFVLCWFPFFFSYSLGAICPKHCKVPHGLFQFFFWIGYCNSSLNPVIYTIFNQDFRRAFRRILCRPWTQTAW

[8] = tested on: mouse spared nerve injury (SNI) model; assay: Mechanical sensitivity; type: in vivo
Method in brief: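 Male C57Bl6/J mice with SNI (peroneal and tibial sciatic branches cut, sural spared), confirmed hypersensitive 2 weeks post-surgery and screened 21–60 days after SNI. Single intrathecal 10 μg in 5 μL saline (DMSO <5%, vehicle DMSO-matched). Blinded hindpaw von Frey, modified up–down, at set times. n = 4–11. Mean ± SEM; two-way ANOVA with Bonferroni. Repeat injections ≥14 days apart.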

[9] = tested on: mouse spared nerve injury (SNI) model; assay: Mechanical sensitivity; type: in vivo; remark: listed apart in the source
Method in brief: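 Male C57Bl6/J SNI mice, hindpaw mechanical hypersensitivity confirmed 2 weeks post-surgery. Tail-vein IV injection in 100 μL sterile saline (DMSO stock diluted; vehicle DMSO-matched): test compound 10 mg/kg, gabapentin 100 mg/kg, or vehicle, n = 6 each. Blinded von Frey testing (modified up–down) at set time points. Mean ± SEM; two-way ANOVA with Bonferroni post hoc.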

[10] = biological target: 5HT2A (Homo sapiens, UniProt P28223); assay: PDSP radioligand binding, 5HT2A; settings: 10 μM
Chain of 5HT2A (P28223 whole entry): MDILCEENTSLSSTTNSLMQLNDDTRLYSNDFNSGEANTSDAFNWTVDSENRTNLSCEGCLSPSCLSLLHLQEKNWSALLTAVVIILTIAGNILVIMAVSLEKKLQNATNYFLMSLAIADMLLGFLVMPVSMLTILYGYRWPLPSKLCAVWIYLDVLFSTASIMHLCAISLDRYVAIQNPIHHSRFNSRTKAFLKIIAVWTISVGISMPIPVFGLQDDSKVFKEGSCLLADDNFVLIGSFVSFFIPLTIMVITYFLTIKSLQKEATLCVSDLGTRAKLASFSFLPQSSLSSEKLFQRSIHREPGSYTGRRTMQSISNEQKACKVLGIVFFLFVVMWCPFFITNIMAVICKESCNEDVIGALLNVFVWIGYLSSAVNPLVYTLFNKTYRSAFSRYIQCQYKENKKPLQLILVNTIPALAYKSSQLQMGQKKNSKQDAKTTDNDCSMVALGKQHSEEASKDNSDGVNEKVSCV

[11] = biological target: Alpha2a (Homo sapiens, UniProt P08913); assay: PDSP radioligand binding, Alpha2a; settings: 10 μM
Chain of Alpha2a (P08913 whole entry): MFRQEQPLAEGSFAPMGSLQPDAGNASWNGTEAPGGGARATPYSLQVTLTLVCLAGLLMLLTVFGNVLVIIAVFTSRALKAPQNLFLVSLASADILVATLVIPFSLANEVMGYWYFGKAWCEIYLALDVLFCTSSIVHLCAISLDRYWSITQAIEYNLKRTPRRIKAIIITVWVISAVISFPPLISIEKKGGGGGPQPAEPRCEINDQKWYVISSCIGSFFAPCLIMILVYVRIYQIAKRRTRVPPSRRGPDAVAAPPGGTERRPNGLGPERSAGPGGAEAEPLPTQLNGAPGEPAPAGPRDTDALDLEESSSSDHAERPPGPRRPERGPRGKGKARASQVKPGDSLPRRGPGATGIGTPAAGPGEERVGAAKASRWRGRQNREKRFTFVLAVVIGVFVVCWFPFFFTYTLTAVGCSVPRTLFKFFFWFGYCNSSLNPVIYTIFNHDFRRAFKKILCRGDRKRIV

[12] = biological target: Alpha1b (Homo sapiens, UniProt P35368); assay: PDSP radioligand binding, Alpha1b; settings: 10 μM
Chain of Alpha1b (P35368 whole entry): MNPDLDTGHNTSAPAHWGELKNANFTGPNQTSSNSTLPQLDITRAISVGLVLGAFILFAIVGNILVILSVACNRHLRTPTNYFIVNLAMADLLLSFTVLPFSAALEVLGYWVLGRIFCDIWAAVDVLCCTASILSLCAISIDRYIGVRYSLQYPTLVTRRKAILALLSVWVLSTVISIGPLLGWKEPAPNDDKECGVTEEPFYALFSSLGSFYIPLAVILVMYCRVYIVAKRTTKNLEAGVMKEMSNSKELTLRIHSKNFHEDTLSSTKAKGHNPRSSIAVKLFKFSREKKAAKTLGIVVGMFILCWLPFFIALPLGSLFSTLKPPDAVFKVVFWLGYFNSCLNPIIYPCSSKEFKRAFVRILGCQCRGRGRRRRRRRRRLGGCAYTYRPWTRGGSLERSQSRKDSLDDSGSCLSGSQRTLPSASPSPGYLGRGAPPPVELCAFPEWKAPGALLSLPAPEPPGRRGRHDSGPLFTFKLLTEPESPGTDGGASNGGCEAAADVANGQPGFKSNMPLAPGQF

[13] = biological target: 5HT2C (Homo sapiens, UniProt P28335); assay: PDSP radioligand binding, 5HT2C; settings: 10 μM
Chain of 5HT2C (P28335 33-458): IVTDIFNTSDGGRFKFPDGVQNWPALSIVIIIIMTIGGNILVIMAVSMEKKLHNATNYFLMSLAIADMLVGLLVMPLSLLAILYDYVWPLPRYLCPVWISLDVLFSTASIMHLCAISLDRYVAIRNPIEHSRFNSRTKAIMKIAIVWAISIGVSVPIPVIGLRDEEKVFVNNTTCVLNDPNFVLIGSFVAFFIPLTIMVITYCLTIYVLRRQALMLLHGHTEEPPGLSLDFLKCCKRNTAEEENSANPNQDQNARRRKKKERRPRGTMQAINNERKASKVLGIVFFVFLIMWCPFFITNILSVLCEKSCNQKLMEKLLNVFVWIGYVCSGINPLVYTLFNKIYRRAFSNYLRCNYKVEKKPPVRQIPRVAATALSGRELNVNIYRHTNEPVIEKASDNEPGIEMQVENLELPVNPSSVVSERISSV

[14] = biological target: Alpha1d (Homo sapiens, UniProt P25100); assay: PDSP radioligand binding, Alpha1d; settings: 10 μM
Chain of Alpha1d (P25100 whole entry): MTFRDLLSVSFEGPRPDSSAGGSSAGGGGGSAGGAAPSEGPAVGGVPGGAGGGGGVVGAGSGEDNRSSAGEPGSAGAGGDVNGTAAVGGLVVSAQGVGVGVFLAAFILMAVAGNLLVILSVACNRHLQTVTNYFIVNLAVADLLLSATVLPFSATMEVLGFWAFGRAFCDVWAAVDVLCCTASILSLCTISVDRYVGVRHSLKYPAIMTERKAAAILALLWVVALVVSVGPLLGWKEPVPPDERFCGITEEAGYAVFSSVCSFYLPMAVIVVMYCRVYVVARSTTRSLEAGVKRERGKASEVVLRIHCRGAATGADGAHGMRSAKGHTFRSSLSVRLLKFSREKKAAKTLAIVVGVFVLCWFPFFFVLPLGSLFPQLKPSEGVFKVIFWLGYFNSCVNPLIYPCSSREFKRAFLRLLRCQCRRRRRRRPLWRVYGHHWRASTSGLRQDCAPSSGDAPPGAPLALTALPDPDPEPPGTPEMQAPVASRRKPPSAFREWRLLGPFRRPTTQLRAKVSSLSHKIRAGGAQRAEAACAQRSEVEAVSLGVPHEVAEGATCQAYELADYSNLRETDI

[15] = biological target: M1 (Homo sapiens, UniProt P11229); assay: PDSP radioligand binding, M1; settings: 10 μM
Chain of M1 (P11229 whole entry): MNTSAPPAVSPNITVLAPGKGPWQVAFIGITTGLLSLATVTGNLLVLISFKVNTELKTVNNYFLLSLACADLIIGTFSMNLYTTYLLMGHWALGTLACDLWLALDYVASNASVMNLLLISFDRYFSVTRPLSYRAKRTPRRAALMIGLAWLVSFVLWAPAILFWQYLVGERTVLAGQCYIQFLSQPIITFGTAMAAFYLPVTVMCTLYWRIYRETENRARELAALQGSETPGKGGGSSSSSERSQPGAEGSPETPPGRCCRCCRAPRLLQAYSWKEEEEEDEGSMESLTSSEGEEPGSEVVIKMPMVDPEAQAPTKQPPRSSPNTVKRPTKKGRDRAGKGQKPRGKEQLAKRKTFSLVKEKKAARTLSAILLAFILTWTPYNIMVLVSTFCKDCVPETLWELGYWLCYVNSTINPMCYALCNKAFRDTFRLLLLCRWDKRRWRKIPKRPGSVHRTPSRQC

Chain of H1 (P35367 whole entry): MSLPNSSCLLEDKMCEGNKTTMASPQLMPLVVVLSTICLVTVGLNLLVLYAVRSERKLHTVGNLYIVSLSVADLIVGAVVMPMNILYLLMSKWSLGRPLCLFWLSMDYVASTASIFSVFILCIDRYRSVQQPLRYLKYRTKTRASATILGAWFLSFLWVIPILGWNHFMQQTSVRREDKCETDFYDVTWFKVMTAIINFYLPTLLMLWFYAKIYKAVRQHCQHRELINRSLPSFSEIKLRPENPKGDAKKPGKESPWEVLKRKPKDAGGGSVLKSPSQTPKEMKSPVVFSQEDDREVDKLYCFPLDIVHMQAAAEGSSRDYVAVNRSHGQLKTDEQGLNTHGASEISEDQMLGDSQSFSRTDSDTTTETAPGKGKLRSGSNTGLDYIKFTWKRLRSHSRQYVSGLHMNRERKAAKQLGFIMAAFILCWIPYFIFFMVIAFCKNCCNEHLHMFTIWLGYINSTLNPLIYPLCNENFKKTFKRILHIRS
Chain of PBR (P16257 whole entry): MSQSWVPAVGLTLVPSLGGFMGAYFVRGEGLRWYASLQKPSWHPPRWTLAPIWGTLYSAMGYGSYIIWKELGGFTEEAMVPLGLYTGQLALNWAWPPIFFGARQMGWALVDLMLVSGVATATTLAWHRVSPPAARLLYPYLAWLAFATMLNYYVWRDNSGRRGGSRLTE

## OCCCN1CCCC2CC1c1cc(-c3ccc(C(F)(F)F)cc3)ccc12 (racemic) [UKH-1114, (±)-9-(4-(Trifluoromethyl)phenyl)-3,4,5,6-tetrahydro-1,6-methanobenzo[c]azocin-2(1H)-yl)propan-1-ol]
[1]
  inhibition of radioligand binding (Ki column, footnote a): ^a (<50% inhibition of radioligand binding at 10 μM)
[2]
  inhibition of radioligand binding (Ki column, footnote a): ^a (<50% inhibition of radioligand binding at 10 μM)
[3]
  inhibition of radioligand binding (Ki column, footnote a): ^a (<50% inhibition of radioligand binding at 10 μM)
[4]
  inhibition of radioligand binding (Ki column, footnote a): ^a (<50% inhibition of radioligand binding at 10 μM)
[5]
  inhibition of radioligand binding (Ki column, footnote a): ^a (<50% inhibition of radioligand binding at 10 μM)
[6]
  inhibition of radioligand binding (Ki column, footnote a): ^a (<50% inhibition of radioligand binding at 10 μM)
[7]
  inhibition of radioligand binding (Ki column, footnote a): ^a (<50% inhibition of radioligand binding at 10 μM)
[8]; IT
  time of peak relief of mechanical hypersensitivity after dosing: 48 h
[8]; single IT injection, 10 μg, vs vehicle
  effect on SNI-induced mechanical hypersensitivity: significant antimechanical hypersensitivity effects at either 24 or 48 h
[9]; IV 10 mg/kg
  effect on SNI-induced mechanical hypersensitivity: complete reversal of mechanical hypersensitivity
[9]; systemic 10 mg/kg
  duration of relief of mechanical hypersensitivity: 48 h
[9]; systemic 10 mg/kg vs gabapentin 100 mg/kg
  peak magnitude of effect compared with gabapentin: equivalent to 100 mg/kg gabapentin
[10]
  inhibition of radioligand binding (Ki column, footnote a): ^a (<50% inhibition of radioligand binding at 10 μM)
[11]
  inhibition of radioligand binding (Ki column, footnote a): ^a (<50% inhibition of radioligand binding at 10 μM)
[12]
  inhibition of radioligand binding (Ki column, footnote a): ^a (<50% inhibition of radioligand binding at 10 μM)
[13]
  inhibition of radioligand binding (Ki column, footnote a): ^a (<50% inhibition of radioligand binding at 10 μM)
[14]
  inhibition of radioligand binding (Ki column, footnote a): ^a (<50% inhibition of radioligand binding at 10 μM)
[15]
  inhibition of radioligand binding (Ki column, footnote a): ^a (<50% inhibition of radioligand binding at 10 μM)

— PMC5715471 (ACS chemical neuroscience, 2017)
